The test system of the series is MS2 coat protein. The experiment in a line: apparent Kd, MS2 coat protein; higher = weaker binding; RNA-MaP array; FMN 200 µM where present. In outline: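 In 100 mM Tris-HCl pH 7.5, 80 mM KCl, 4 mM MgCl2, BSA, DTT, yeast tRNA and Tween-20, SNAP-549-labelled MS2 coat protein was titrated from 0.7 or 1.5 nM, doubling to 3 µM, over designs transcribed by stalled E. coli RNA polymerase on Illumina sequencing-chip clusters. This was done first without ligand, then with ligand held constant. After green signal was normalised to red-channel RNA signal and control-cluster median Fmax, the apparent Kd was taken as the median of filtered per-cluster binding-curve fits.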

[1] abbreviates: designed as: OFF switch for flavin mononucleotide, no ligand.
Setting [2] is: ligand present: flavin mononucleotide, designed as: OFF switch for flavin mononucleotide.
[3] abbreviates: designed as: ON switch for flavin mononucleotide, no ligand.
[4] abbreviates: ligand present: flavin mononucleotide, designed as: ON switch for flavin mononucleotide.

A word on the apparent Kd: it is the concentration giving half-maximal binding under the conditions of the assay.

Turning to “CGCGUAUGAGGAUAUGCAUAAAAGGGUGCACUGAGUCUGAGACAUGAGGAUCACCCAUGUAGAAGGCGUGCGCU”, the “apparent Kd” value came out at 12.9 nM under setting [1] and 16 nM under setting [2].
Consider “AGGCGGGUAGGAUAUGCGUACUUACGGGAAAGCUGAAUGGUACAUGAGGAUCACCCAUGUAGAAGGGCUCUGAA”, for which the “apparent Kd” value was 18.3 nM under setting [1] and 27 nM under setting [2].
With “GAGACGUCAGGAUAUCUGAUGUCUAACUUCGGUUAGACAUCAGAGAAGGGACAUGAGGAUCACCCAUGUCUCAA”, the “apparent Kd” value under setting [1] came out at 16.9 nM and the “apparent Kd” value under setting [2] was 12.1 nM.
Taken in the same sequence, the figures for “AAUAUGUUGCAGAAGGCUAUAUUUUUUUAGUACCUCAUGACAUGAGGAUCACCCAUGUUUUUGUUGGAGGAUAUGCAAUAUAUU” were 8.07 nM and 7.56 nM.
For “CUAUUACGAGGAUAUGAUUUAAAUAACAUGAGGAUCACCCAUGUUUUUACGUUAUUUUGUUUAGAAGGCGUAUUGU” the same measures were 52.9 nM and 35.7 nM.
Consider “GAAUUAUUACAGAAGGUGUUUUACAUGAGGAUCACCCAUGUUUUAUUGUUUAAAUUUGAUAUUUACAAGGAUAUGUACUAAUCU”, for which the “apparent Kd” value runs as follows: under setting [3], 32.1 nM; under setting [4], 24.3 nM.
On to “CCCUCACAUGAGGAUCACCCAUGUUAGGAUAUCUACCUGGAGCUUUGAUUAGCCCAACGGAGAAGGAACGUGCA”, for which the “apparent Kd” value came out at 19 nM under setting [1] and 18.7 nM under setting [2].
With “UGACCAGUCCAGAAGGUGACGUCUGCAACUAGUCAAGGAUAUGGGUUGGUUCACGGUCGGCUACAUGAGGAUCACCCAUGUACC”, the “apparent Kd” value by setting is: under setting [3], 8.26 nM; under setting [4], 5.87 nM.
In the case of “GCCAUCGCAUGAGGAUAUGGCACCGUUUCGGUGCCAGAAGGCAUGUCAUAAGACAUGAGGAUCACCCAUGUGAAUAAGAUGGCA”, the “apparent Kd” value runs as follows: under setting [3], 360 nM; under setting [4], 38.5 nM.
For “ACUAGAUGAGGAUAUGCACAUUUUAGUGUUCCUCUAGAUUAACAUGAGGAUCACCCAUGUAGAAGGCGUCAAUU”, the “apparent Kd” value under setting [1] amounted to 45.7 nM and the “apparent Kd” value under setting [2] was 64.8 nM.
In the case of “GGAAAUCAUGUAGGAUAUGCAUGGCGAAGCUACGCAGAAGGACAUGAGGAUCACCCAUGUUAUAGCUACCCAGUUCGGUGGCAA”, the “apparent Kd” value is 133 nM under setting [1] and 180 nM under setting [2].
As for “GCUUGUAGAGGAUAUACAAGGGCCUUAGCGGAUAACACCGCACAUGAGGAUCACCCAUGUAGAAGGCUACCACC”, the “apparent Kd” value runs as follows: under setting [1], 16.8 nM; under setting [2], 94.1 nM.
On to “GCAUGACAAAGUCAUGCAAUACGAACAUGAGGAUCACCCAUGUAGGAUAUGCUACUCAAAGAGUAGCAGAAGGACAUGUGCCUU”, for which the “apparent Kd” value stood at 36.1 nM under setting [1] and 288 nM under setting [2].
For the sequence “GGUGCACGCACAGGAUAUCCGGCGGAGCUCGUCGGAGAAGGGUGACAUGAGGAUCACCCAUGUACGUGCAACUUAGUUUAAGAG”, the “apparent Kd” value is, setting by setting: under setting [3], 20 nM; under setting [4], 19 nM.
As for “AGAAAACAUGAGGAUCACCCAUGUGAGGAUAUCGAUGUCCAAGGGCGGGUGCGGGACUCGAGAAGGCACUUGGA”, the “apparent Kd” value by setting is: under setting [1], 76 nM; under setting [2], 64.3 nM.
“AAAGUCGGAAGAUAAUAAUGAAUACAUGAGGAUCACCCAUGUAAGGAUAUGCAGUGGAAUACACUGCAGAAGGUACAAACCGAC”: the “apparent Kd” value was 14.7 nM under setting [1] and 19.8 nM under setting [2].
For the sequence “UUGGACUUCGUAGGAUAUGUAGGAUAUUCCUACAUGAGGAUCACCCAUGUUGACAUGGAAGAAGGACAGAAGGACGAUGUCCAU”, the “apparent Kd” value under setting [3] stood at 257 nM and the “apparent Kd” value under setting [4] stood at 4.12 nM.
In the case of “GAAUAAUAGAUCCAAUAUAUCUACAUGAGGAUCACCCAUGUGCAGGAUAUGCUAAAAUUUAAUAAGCAGAAGGGCAAGAACGGC”, the “apparent Kd” value came out at 54.7 nM under setting [1] and 138 nM under setting [2].
Taken in the same sequence, the figures for “GGAUCGAUGUAGAAGGCUGUCUUAAAAUAGGACAGAGGAUAUACAUGAGGAUCACCCAUGUACUCCUUUAAAAUGAUCCAAAUA” were 5.81 nM and 9.65 nM.
“GGCAAGUGAGGAUAUCACCACGGCGUGGGCACCACGGCCAGUGAGAAGGCACAUGAGGAUCACCCAUGUGAUCA”: the “apparent Kd” value is 88 nM under setting [1] and 541 nM under setting [2].
In the case of “GCGUGUAUAAGAUUUAUAAAACAGUCAGAAGGUGAUAAGACGACAUGAGGAUCACCCAUGUAAUUCAAGGAUAUGAUAAUACGC”, the “apparent Kd” value is, setting by setting: under setting [3], 53.8 nM; under setting [4], 13.3 nM.
On to “GCAGUGUCAGGAUAUAGUUCGAGUUCGGAAAUGAGCUUGAGCUAGAAGGGACAUGAGGAUCACCCAUGUGCUGU”, for which the “apparent Kd” value reads like this: under setting [1], 38 nM; under setting [2], 83.2 nM.
For the sequence “GGGAGACAUGAGGAUCACCCAUGUGAAAACGUGCGAGGAUAUCAAUGGAAACCAUACUGUUGAGAAGGCGUUUGUC”, the “apparent Kd” value runs as follows: under setting [3], 100 nM; under setting [4], 55 nM.
As to “CAGUACUGAGGAUAUACAUGAGGAUCACCCAUGUCCUAAAAGUAGGAUACUACUAUUAGUAGAAGGCAGUACUG”, the “apparent Kd” value stood at 17.9 nM under setting [1] and 190 nM under setting [2].
Regarding “GUUUUGGGAGGAUAUGCGUGGAUUAUUUUCGUAUGUUGUUUACAUGAGGAUCACCCAUGUAGAAGGUCUAGAGC”, the “apparent Kd” value under setting [1] amounted to 39.7 nM and the “apparent Kd” value under setting [2] came to 133 nM.
For “CUCAGACAUGAGGAUCACCCAUGUCAGGAUAUCGUCUACCUGUGGAAACACAGGUAGACGAGAAGGGAUGUGUU” the same measures were 51.6 nM and 44.1 nM.
For “UGUCGGAGCAGAGGAUAUUACAUGAGGAUCACCCAUGUAUGAACCAAUAGCAGGAAACAGCAAUGUAAGAAGGCUGCUCCGACA”, the “apparent Kd” value under setting [1] is 10.3 nM and the “apparent Kd” value under setting [2] came out at 77.4 nM.
Turning to “UUGCCUCAGAACAUGAGGAUCACCCAUGUGCUGCGGGCAUCGUAGGAUAUGAUGGUAUGAUACCAUCAGAAGGAUGAUGGUACC”, the “apparent Kd” value stood at 6.18 nM under setting [3] and 5.77 nM under setting [4].
As for “ACAUAGUGAGGAUAUGCUGCUCGUCACUUGCGUGAUGAGUAGCAGAAGGCACAUGAGGAUCACCCAUGUAAAAA”, the “apparent Kd” value under setting [1] came to 40.5 nM and the “apparent Kd” value under setting [2] was 55 nM.
As to “UUUUCACAUGAGGAUCACCCAUGUGAGGAUAUGGUUUCGCUGGCCGUAGCCAGUGGAACCAGAAGGCGCGUGAU”, the “apparent Kd” value by setting is: under setting [1], 60.7 nM; under setting [2], 66.4 nM.
For the sequence “AUGCUAGUGUGAGGAUAUUAACAUGAGGAUCACCCAUGUUGGAAGUACACGACAUGAGGUACAUUUAAGAAGGUACAUUAGCAU”, the “apparent Kd” value is 145 nM under setting [1] and 161 nM under setting [2].
Turning to “UGGUCAUGAUCAGGAUAUUAACAUGGGCUACAUUAAGAAGGGAUAGUGAGAUGCGAACUGAACGACAUGAGGAUCACCCAUGUA”, the “apparent Kd” value is, setting by setting: under setting [3], 51.9 nM; under setting [4], 35.8 nM.
Consider “CCUAUGUGAGGAUAUCACUGGUCUUCUCACUGGAUGACCAGUGAGAAGGCACAUGAGGAUCACCCAUGUCGGUG”, for which the “apparent Kd” value was found to be 436 nM under setting [1] and 349 nM under setting [2].
Taken in the same sequence, the figures for “UGGUGUGAAGGAUAUACAUGAGGAUCACCCAUGUAUGAGGUGGAGGUUGAGGUGGAGGGUAGAAGGUCAGGUGG” were 27.3 nM and 27 nM.
Taken in the same sequence, the figures for “AAAUAGCAUGAGGAUAUUGGACUGGAUUCAGUACGAGAAGGCAUGACAUGAGGAUCACCCAUGUUGUGUUGGGA” were 19.7 nM and 44.8 nM.
For “GUAAUUAAGAGAGGAUAUUGACAUGAGGAUCACCCAUGUAUUUGGGAGUGUUUACUGAAUUCUUACGAGAAGGCUUUUAAAUAC” the same measures were 89.2 nM and 178 nM.
For “CCAUGGCAUGUAGGAUAUGUCUGACAAAGUCAGACAGAAGGACAUGAGGAUCACCCAUGUAAAAGAAAACCAACAUAGCCAUGG”, the “apparent Kd” value is, setting by setting: under setting [1], 6.23 nM; under setting [2], 5.88 nM.
Consider “GCUGCUAUCGCAGGAUAUUACAUGGGAAAUAAGACAUGAGGAUCACCCAUGUUAAAUAUCGUAAAUAAGAAGGGCGAUAGCAGC”, for which the “apparent Kd” value by setting is: under setting [3], 270 nM; under setting [4], 475 nM.
In the case of “GCCCGAUCCACGUUGGGCCCAGACAGAAGGGCACACGGUCUAAGUCACAUGAGGAUCACCCAUGUGCAGGAUAUGUCUCGACUC”, the “apparent Kd” value was 7.63 nM under setting [1] and 25.9 nM under setting [2].
On to “AAAGCACAUGAGGAUCACCCAUGUGGAAAUAACACAGGAUAUCUGGCCUAAGCUUAGGCGAGAGAAGGGUGACCUA”, for which the “apparent Kd” value runs as follows: under setting [3], 88.9 nM; under setting [4], 223 nM.
Regarding “GUACAGAAGGAGAAGGGCUAGGAGGUCCAGCUUAUGUGUGUUGCAACAUGAGGAUCACCCAUGUAGCAGGAUAUCCUUUGUACA”, the “apparent Kd” value worked out at 41.1 nM under setting [1] and 440 nM under setting [2].
Taken in the same sequence, the figures for “AAGCACAGAGGAUAUACAAUCCUCAGUGGGUCUGGCGAGCCACAUGAGGAUCACCCAUGUAGAAGGCUGGGCUC” were 11.8 nM and 14.6 nM.
Consider “GGAAUAUUUACAGGAUAUGUUUUGUUAAGUCGAGCAGAAGGGUAGAUGUCUUACACGGUUUGUUACAUGAGGAUCACCCAUGUU”, for which the “apparent Kd” value was 114 nM under setting [3] and 35.1 nM under setting [4].
Turning to “AAAAUACAUGAGGAUCACCCAUGUUAGGAUAUCCAAGGUCUGACCCUCAGGGUCAGAAGGAGAAGGGAUGUGGU”, the “apparent Kd” value was 56.7 nM under setting [1] and 67.7 nM under setting [2].
For the sequence “AUACAUGAGGAUCACCCAUGUGGAUCACCCAUGUAAGAUGGUAGAAGGAUGUUAUUAUUAUUUUCAUAGGAUAUACUAUUUAGU”, the “apparent Kd” value runs as follows: under setting [1], 328 nM; under setting [2], 408 nM.
Take “CGGCAUGUCUGAGGAUAUCUGCACGUUUAGUGCAGAGAAGGCAGAACAUGAGGAUCACCCAUGUAGAUCAUUAACCGAUUAAUU”: the “apparent Kd” value is, setting by setting: under setting [1], 228 nM; under setting [2], 337 nM.
Taken in the same sequence, the figures for “AUAUUAAGUGUGAGGAUAUGCUGGUCCUUGGAUCAGCAGAAGGCACAUGAGGAUCACCCAUGUAAUAUAUUUAU” were 90.4 nM and 349 nM.
“GUAGCAUUCUGAGGAUAUUCAUACCGGAAACGGACAUGAGGAUCACCCAUGUGGCGAAAGCCUAGGGAGAAGGCAGUAUGCUAC”: the “apparent Kd” value worked out at 56.6 nM under setting [3] and 13.8 nM under setting [4].

These data come from the EternaBench riboswitch data.
